The values below come from ChEMBL document CHEMBL3397044, “Discovery and in vitro and in vivo profiles of N-ethyl-N-[2-[3-(5-fluoro-2-pyridinyl)-1H-pyrazol-1-yl]ethyl]-2-(2H-1,2,3-triazol-2-yl)-benzamide as a novel class of dual orexin receptor antagonist” (Bioorg Med Chem, 2015).

Data set [1] deals with T1, Orexin/Hypocretin receptor type 1 (Homo sapiens) (UniProt O43613).
T1 sequence (whole entry): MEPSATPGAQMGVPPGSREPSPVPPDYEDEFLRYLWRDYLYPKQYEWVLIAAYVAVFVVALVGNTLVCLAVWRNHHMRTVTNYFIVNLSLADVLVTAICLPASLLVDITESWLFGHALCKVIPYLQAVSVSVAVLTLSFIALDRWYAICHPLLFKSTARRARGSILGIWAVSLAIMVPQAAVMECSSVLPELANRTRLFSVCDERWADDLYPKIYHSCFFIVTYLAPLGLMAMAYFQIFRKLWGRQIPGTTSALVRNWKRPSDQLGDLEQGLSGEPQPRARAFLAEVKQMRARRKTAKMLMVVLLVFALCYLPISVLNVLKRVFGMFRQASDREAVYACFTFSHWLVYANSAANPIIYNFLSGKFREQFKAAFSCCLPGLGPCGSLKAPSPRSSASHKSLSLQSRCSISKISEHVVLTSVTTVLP
Description: Antagonist activity against human OX1 receptor expressed in CHO cells assessed as reduction in [Ala6,12]orexin-A-induced intracellular Ca2+ mobilization incubated for 30 mins by Fluo-4 AM dye based fluorescence assay. It is filed as functional, cell-based. In short, it runs like this: (§1)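 Cells seeded 2.4 × 10⁴/well, cultured 18 h. Loaded with Fluo-4 AM (0.5 µM final) in HBSS, 20 mM HEPES, 0.1% BSA, 2.5 mM probenecid, 0.2 mg/mL amaranth, pH 7.4, 37 °C 1 h. Washed, then antagonist for 30 min at room temperature. Peak minus basal fluorescence normalized to the [Ala6,12]orexin-A maximum. Kb = IC50/(1+[L]/EC50). At least three independent runs in duplicate.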
In general terms: Calcium assays in cells follow changes in intracellular calcium, usually with a dye or a luminescent sensor.

In data set [2] the target is T2, Orexin receptor type 2 (Homo sapiens) (UniProt O43614).
T2 sequence (whole entry): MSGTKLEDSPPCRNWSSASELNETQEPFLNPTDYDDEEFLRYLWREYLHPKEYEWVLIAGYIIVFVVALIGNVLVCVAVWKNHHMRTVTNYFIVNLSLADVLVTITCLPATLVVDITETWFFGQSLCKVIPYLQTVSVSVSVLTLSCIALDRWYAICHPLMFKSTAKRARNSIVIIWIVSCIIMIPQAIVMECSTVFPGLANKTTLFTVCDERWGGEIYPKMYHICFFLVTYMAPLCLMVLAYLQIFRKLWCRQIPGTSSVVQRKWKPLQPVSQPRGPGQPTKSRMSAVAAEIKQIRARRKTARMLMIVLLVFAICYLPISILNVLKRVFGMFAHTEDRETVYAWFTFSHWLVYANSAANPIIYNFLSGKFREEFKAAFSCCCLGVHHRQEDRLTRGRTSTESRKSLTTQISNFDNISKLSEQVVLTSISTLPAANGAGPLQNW
Description: Antagonist activity against human OX2 receptor expressed in CHO cells assessed as reduction in [Ala6,12]orexin-A-induced intracellular Ca2+ mobilization incubated for 30 mins by Fluo-4 AM dye based fluorescence assay. It is filed as functional, cell-based. In short, it runs like this: as §1

Data set [3] is described as follows: Drug metabolism in human liver microsomes at 5 uM after 15 mins. The data set is classed as ADME. The following applies: read-out: Drug metabolism. In short, it runs like this: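 Liver microsomes at 1 mg protein/mL with 5 µM compound, incubated 15 min. Value reported as percentage of compound metabolized.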
(In general: Liver microsomes are a subcellular fraction often used to study metabolism.)

The nature of data set [4]: Half life in human. It is filed as ADME, organism-based. The following applies: in vivo.

SMILES strings stand for the structures.

What is called Kb is the equilibrium dissociation constant of an antagonist, usually derived from a functional assay. By half-life is commonly meant how long it takes for the measured level to halve.

For the compound `Cc1ccc(-n2nccn2)c(C(=O)N(C)CCn2ccc(-c3ccc(F)cn3)n2)c1`, the Kb is 2.27 nM in data set [1] and 8.58 nM in data set [2].
On the same counts, the results for `CCN(CCn1ccc(-c2ccc(C(F)(F)F)cn2)n1)C(=O)c1cc(C)ccc1-n1nccn1` are 48.6 nM and 902 nM.
As for `CCN(CCn1ccc(-c2cc(C(F)(F)F)ccn2)n1)C(=O)c1cc(C)ccc1-n1nccn1`, the Kb in data set [1] is 28 nM; in data set [2], 66.4 nM.
On the same counts, the results for `CCN(CCc1cc(-c2ccc(F)cn2)no1)C(=O)c1cc(C)ccc1-n1nccn1` are 45.5 nM and 32.2 nM.
On the same counts, the results for `CCN(CCn1cc(-c2ccc(F)cn2)cn1)C(=O)c1cc(C)ccc1-n1nccn1` are 3.81 nM and 7.22 nM.
Taken in the same sequence, the figures for `CCN(CCn1ccc(-c2cccc(C)n2)n1)C(=O)c1cc(C)ccc1-n1nccn1` were 0.41 nM and 1.96 nM.
Consider `CCN(CCn1ccc(-c2ccc(F)cn2)n1)C(=O)c1cc(F)ccc1-n1nccn1`, for which the Kb stood at 6.67 nM in data set [1] and 11.4 nM in data set [2]. Further, in data set [3], the metabolised at 0.25 h, 5 µM came to 35.3%.
Taken in the same sequence, the figures for `CCN(CCn1ccc(-c2ccc(F)cn2)n1)C(=O)c1cc(C)ccc1-n1nccn1` were 0.43 nM, 0.89 nM and 35%.
As to `Cc1ccc(-n2nccn2)c(C(=O)NCCn2ccc(-c3ccc(F)cn3)n2)c1`, the antagonist dissociation constant (Kb) turned out to be 152 nM in data set [1] and 376 nM in data set [2].
As for `CCN(CCn1ccc(-c2ccc(F)cn2)n1)C(=O)c1cc(Cl)ccc1-n1nccn1`, the Kb in data set [1] amounted to 1.48 nM; in data set [2], 2.82 nM. In data set [3], the metabolised at 0.25 h, 5 µM turned out to be 46.9%.
`Cc1ccc(-n2nccn2)c(C(=O)N(CCn2ccc(-c3ccc(F)cn3)n2)C(C)C)c1`: the results for the Kb in data set [1] and in data set [2] were 38.5 nM and 37.9 nM, respectively.
On the same counts, the results for `CCN(CCn1ccc(-c2ccc(F)cc2)n1)C(=O)c1cc(C)ccc1-n1nccn1` are 0.32 nM and 1.25 nM.
On the same counts, the results for `CCN(CCn1ccc(-c2ccc(F)cn2)n1)C(=O)c1cc(OC)ccc1-n1nccn1` are 119 nM and 638 nM.
As to `CCN(CCc1cc(-c2ccc(F)cn2)on1)C(=O)c1cc(C)ccc1-n1nccn1`, the Kb in data set [1] came to 15.2 nM; in data set [2] it was 19.8 nM.
Compound `Cc1ccc(-n2nccn2)c(C(=O)N2CCN(c3nc4cc(Cl)ccc4o3)CC[C@H]2C)c1` [SUVOREXANT] showed a half-life in data set [4] of 540 min.
On the same count and under the same terms, then `Cc1nc(C(=O)N2CCCC[C@H]2CNC(=O)c2cccc3occc23)c(-c2ccc(F)cc2)s1` [SB-649868], with 204 min.
Consider `CCN(CCn1ccc(-c2cccc(C(F)(F)F)n2)n1)C(=O)c1cc(C)ccc1-n1nccn1`, for which the figures for the Kb in data set [1] and in data set [2] were 3.19 nM and 3.92 nM, respectively.
For the compound `CCN(CCc1noc(-c2ccc(F)cn2)n1)C(=O)c1cc(C)ccc1-n1nccn1`, the Kb in data set [1] was 8.09 nM; in data set [2], 23 nM.
